Data from PMC7226286 (Cancer Science, 2020).

Test system: STAT3 and RAF/MEK/ERK pathways in SAS xenograft tumors
Experiment: Western blot of SAS xenograft tumor lysates
Assay type: in vivo, mice
Settings: day 12, 6 hours after final administration
How it was run: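 Male BALB/c nude mice (6 weeks old) bearing subcutaneous SAS oral tumours; test compound (50 or 60 mg/kg), a kinase inhibitor (10 mg/kg), the combination or vehicle given orally, 5 days on/2 off from day 1 (palpable tumours). Day 12: tumours (n = 3) excised 6 h after last dose, snap-frozen, lysed; immunoblot for pY705-STAT3, STAT3, pT202/Y204-ERK1/2, ERK1/2, survivin, β-actin.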

## CNC(=O)c1cc(Oc2ccc(NC(=O)Nc3ccc(Cl)c(C(F)(F)F)c3)cc2)ccn1 [Sorafenib]
  phospho‐ERK in tumor tissues: clearly reduced
  phospho‐STAT3 in tumor tissues: clearly reduced
  survivin in tumor tissues: moderately suppressed
